Data taken from ChEMBL document CHEMBL4513216, “Probing the Open Global Health Chemical Diversity Library for Multistage-Active Starting Points for Next-Generation Antimalarials” (ACS Infect Dis, 2020).

Assay: Toxicity liver stage against HepG2, at 10uM
Format: cell-based
Design: test concentration 10 uM, cell line HepG2-A16-CD81EGFP
Settings: human, HepG2-A16-CD81EGFP cells; read-out: INHIBITION
Procedure, shortened: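 Uninfected HepG2-A16-CD81EGFP cells, 3 × 10^3 per well, 1536-well, plated on prespotted compound at 10 μM final, parasite-free screening media added to match infected plates; puromycin 10 μM positive, DMSO 0.5% negative; run in parallel with 48 h PbLuc assay at 37 °C, 5% CO2; viability by CellTiter-Glo luminescence, normalized to controls.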

| Compound | cytotoxicity at 10 µM |
| --- | --- |
| Cc1nc(C)c(CN2CCOC(Cc3ccccc3Cl)C2)nc1C (stereo not given) | 5.32% |
| CCCNC(=O)COc1cc(C)c2c(C)nn(-c3ccc(C)cc3)c2n1 | -0.217% |
| O=c1[nH]cc(Nc2ccc(Cl)cc2)c(=O)[nH]1 | 18.4% |
| O=c1ccc(-n2ccnc2)nn1CCNS(=O)(=O)c1ccc(Cl)s1 | -1.36% |
| CCc1ccc(S(=O)(=O)NCCC(O)c2ccoc2)s1 (stereo not given) | -10.9% |
| CC(C)CC(=O)N1CC[C@@H]2CN(CC(=O)N(C)C)S(=O)(=O)[C@@H]2CC1 | 10% |
| CCN1C(=O)CC(c2cnn(C)c2)C12CCN(C(=O)c1ccoc1)CC2 (stereo not given) | 9.61% |
| CS(=O)(=O)N[C@@H]1COC[C@@H]2CN(Cc3ccoc3)C[C@@H]21 | -4.85% |
| Cc1ccc2c(c1)CCC21CCN(CCO)CC1 | -0.675% |
| CS(=O)(=O)N1CC[C@H]2O[C@@H](C(=O)NCc3ccco3)CC[C@H]21 | 4.23% |
| COc1ncccc1C(=O)N1CC[C@H]2C[C@@H](c3noc(C)n3)O[C@@H]2C1 | 4.76% |
| O=C(CCn1ccc2ccc(Br)cc21)NCc1ccc(C(=O)O)cc1 | 13.4% |
| CC(C)CCn1[nH]c(CNc2ccc(F)cc2)nc1=O | 11.3% |
| CCCOc1ccc(C2SCC(=O)Nc3c2c(=O)[nH]n3C(C)C)cc1 (stereo not given) | 5.95% |
| Cc1c(CCC(=O)Nc2ccc(Br)cn2)cnn1C | -6.14% |
| O=c1c2cc3c(cc2nnn1Cc1ccccc1)OCCO3 | 7.38% |
| Cc1nn(C)cc1-c1cc(-c2cn(C)nc2C)n(CC(=O)NC2CC2)n1 | 4.46% |
| COCCNC(=O)C(C)n1cc(Br)cn1 (stereo not given) | -15% |
| CCN1CCCc2cc(CN3CCc4nc(C)[nH]c(=O)c4C3)ccc21 | 0.13% |
| COCC(=O)N1CCC(c2noc3nc(C)cc(C(F)(F)F)c23)CC1 | 2.78% |
| O=S1(=O)CCN(CCCc2ccc(Cl)cc2)CC1 | 1.91% |
| CCS(=O)(=O)CC(=O)NC(C)c1ccc(OCCC(C)C)cc1 (stereo not given) | 5.61% |

| Compound | cytotoxicity at 10 µM |
| --- | --- |
| O=C1NCC(C(=O)NCc2ccccc2CN2CCOCC2)N1 (stereo not given) | 3.64% |
| COCCC(C)NCc1ccccc1-n1ccnc1 (stereo not given) | 1.91% |
| COCC(=O)N1CCN(c2ncnc3cccc(F)c23)CC1 | 6.37% |
| CCc1cc(NCCCNS(C)(=O)=O)nc(-c2ccncc2)n1 | 3.62% |
| COCCOc1ccccc1NC(C)C(=O)NC(=O)NC(C)(C)C (stereo not given) | 1.47% |
| Cc1ccn2ncc(C(=O)N3CCCC(c4cc(C)[nH]n4)C3)c2n1 (stereo not given) | -8.02% |
| Cn1cc(CCC(=O)NS(=O)(=O)N2CCCc3ccccc32)cn1 | 14.6% |
| Cc1[nH]ccc1C(=O)NCC1CC(=O)N(CCc2ccccc2)C1 (stereo not given) | -1.92% |
| CN(c1ccc(F)cc1)S(=O)(=O)c1cc2c(c(C(=O)O)c1)OCCO2 | -5.79% |
| O=C(NCCCN1CCN(c2ncccn2)CC1)Nc1ccccn1 | -7.48% |
| Cc1ccccc1CN1CCCN(CCN2CCOC2=O)CC1 | -7.53% |
| c1cc(CCN2CCC(NCc3ccsc3)CC2)ccn1 | -11% |
| COc1ncccc1NC(=O)N1CCC(c2ccc(O)cc2)CC1 | 4.87% |
| COc1cccc2c1OCC(NC(=O)NCCC(N)=O)C2 (stereo not given) | -1.38% |
| COc1ccc(-c2cnc(CN3CCCC3CO)o2)cc1 (stereo not given) | 9.38% |
| C[S+]([O-])c1cccc(NC(=O)N(CCC#N)Cc2ccccn2)c1 (stereo not given) | 10.6% |
| CC1COCCN1Cc1nc(C(C)(C)C)no1 (stereo not given) | 4.87% |
| CN(Cc1cnn(C)c1)C(=O)c1cc2ccccc2c(=O)[nH]1 | -5.64% |
| N#Cc1ccc(NCCCN2C(=O)COc3ccccc32)nc1 | 11% |
| O=C(Nc1c(F)cccc1Oc1ccccc1)C1CCS(=O)(=O)C1 (stereo not given) | 1.91% |
| NC(=O)CN1CCC(Nc2ccnc3ccc(Cl)cc23)CC1 | 31.8% |
| Cc1ccc(C2CSCCN2CC(=O)N2CCOCC2)cc1 (stereo not given) | 9.04% |

| Compound | cytotoxicity at 10 µM |
| --- | --- |
| O=C(NCc1cc[nH]n1)NCC(c1ccco1)N1CCCC1 (stereo not given) | 13.6% |
| Cc1ccc(CNC2CCN(CCc3ccncc3)CC2)cc1C | -8.92% |
| COCc1noc(C2(c3ccc(F)cc3)CCOCC2)n1 | -25.3% |
| CCc1nc(COc2ccc(OCc3cnn(C)c3)cc2)no1 | -14.9% |
| Cc1ccc(C(=O)N2CCSCC2)cc1NC(=O)Cn1cncn1 | -11.1% |
| Cc1cnn(CC(C)NCc2nc(-c3cccnc3)no2)c1 (stereo not given) | -8.86% |
| COCCCNc1nccc(-c2c[nH][nH]c2=O)n1 | 7.46% |
| CCOCCC(=O)N1CCCN(c2ccccc2C)CC1 | -7.68% |
| COCCN(C)[C@@H]1c2ccccc2C2(CCNCC2)[C@H]1O | -4.61% |
| N#Cc1cccc(NC2CC(=O)N(CCCc3ccccc3)C2)n1 (stereo not given) | 5.82% |
| O=C(Nc1ccccc1CCc1ccccn1)NC1CCOCC1 | 6.1% |
| CN1CCCN(C(=O)c2cccc(S(=O)(=O)NCC3(C)COC3)c2)CC1 | -6.63% |
| CCN(Cc1cc(Cl)ccc1OC)Cc1nccn1C | 1.87% |
| Nc1cc(-c2cc(C(=O)O)ccc2Cl)c2cc[nH]c2n1 | 1.94% |
| CN(CCCN1CCOCC1)[C@@H]1c2ccccc2C2(CCNCC2)[C@H]1O | -3.12% |
| O=C(NCCc1nc(-c2ccccn2)no1)c1ccc(C2CCCO2)s1 (stereo not given) | 5.65% |
| COc1ccc(F)c(-c2cc(C(=O)NC3CC3)ccn2)c1 | -1.36% |
| CCNc1ncc(CN2CCOC(Cc3cccc(OC)c3)C2)cn1 (stereo not given) | 0.583% |
| CC(=O)N1CCCN(C(C(=O)O)c2ccccc2OC(F)(F)F)CC1 (stereo not given) | 15.5% |
| Fc1cnc(N2CCN(Cc3ccc(-c4cc[nH]n4)o3)CC2)nc1 | -6% |
| CC(C)N1CCC[C@H]1C(=O)NCC1CCN(c2cnn(C)c(=O)c2)CC1 | 4.75% |
| CCc1nnc(CN(CC)C(=O)C2CCC(=O)N(C3CCCC3)C2)o1 (stereo not given) | 2.01% |

| Compound | cytotoxicity at 10 µM |
| --- | --- |
| COCCN(C)CCN1CC2(CCN(C3CCOCC3)CC2)OC1=O | 4.5% |
| COc1cccc(-n2cc(CN(C)Cc3ccnc(C(C)C)n3)cn2)c1 | -1.29% |
| CC(=O)N1CCN(C[C@H]2CC[C@@H](Cc3ccc4c(c3)OCO4)O2)CC1 | -7.9% |
| Cc1[nH]ccc1C(=O)N1CCC(c2nnc(Cn3cccn3)n2C)CC1 | -11.5% |
| CC(C)CCc1noc(CN2CCCN(C(=O)c3ccco3)CC2)n1 | -7.06% |
| O=C(NC1CCCC1)N1CCCC(c2nccn2Cc2ccncc2)C1 (stereo not given) | -18.3% |
| Cn1cc(C(=O)N2CCC(Cc3nccs3)CC2)cn1 | 7.63% |
| COCCc1noc(CN2CCOC(CN(C)C)C2)n1 (stereo not given) | -1.04% |
| CCc1nnc(CN2CCOC(Cn3cc(C)cn3)C2)o1 (stereo not given) | -6.59% |
| Cc1ccc(NC2CCN(C(=O)CCn3nc(C)cc3C)CC2)nn1 | -9.66% |
| Cc1ccc(C(=O)NC(CN2CCCC2=O)c2ccccc2)cn1 (stereo not given) | -4.6% |
| CCc1nc(CN2CCCC(NCc3cnc(C)s3)C2)no1 (stereo not given) | -9.26% |
| Cc1ccc(O)c(CNC2CCCN(Cc3noc(C4CC4)n3)C2)n1 (stereo not given) | -5.59% |
| CC(NC(=O)NCCCc1n[nH]c(N)c1C#N)c1ccccc1F (stereo not given) | -3.6% |
| O=C1CC(N(C(=O)c2ccc(F)c(F)c2)C2CC2)C(=O)N1 (stereo not given) | 2.1% |
| Cc1cnc(CN(C)C2CCN(Cc3nc4ccccc4s3)C2)o1 (stereo not given) | -7.97% |
| Cc1nc(C2CCCN2Cc2cc(=O)n(C)c(=O)n2C)no1 (stereo not given) | -0.222% |
| COCCn1cc(NC(=O)NC(C)Cc2c(F)cccc2F)cn1 (stereo not given) | -4.5% |
| c1ccc(Cc2noc(CN(Cc3cccs3)CC3CCCO3)n2)cc1 (stereo not given) | -5.77% |
| COC(=O)c1cccc(C(=O)N2CCCC(n3cncn3)C2)c1 (stereo not given) | -6.48% |
| Clc1snnc1CN1CCOC(CNc2cccnn2)C1 (stereo not given) | -11% |
| CC(Nc1cccc(CN2CCOC2=O)c1)C(=O)NC(N)=O (stereo not given) | -7.44% |

| Compound | cytotoxicity at 10 µM |
| --- | --- |
| Cc1cc(C2CCCN2CCCS(=O)(=O)c2ccccc2)no1 (stereo not given) | -8.83% |
| c1cnnc(N2CCCC2CNCc2nc(C3CC3)no2)c1 (stereo not given) | -22.6% |
| O=C(Nc1ccccc1F)N(CCO)Cc1ccsc1 | 2.05% |
| O=C(CN1CCC(c2cccc(F)c2)C1)NCC(F)(F)F (stereo not given) | -10.4% |
| Cc1cccc(OCCC(=O)N2CCCN(C(N)=O)CC2)c1C | -6.8% |
| CC(C)OCCCNC(=O)CN1CCC(N2CCN(C)C2=O)CC1 | -6.82% |
| CC(Cn1ccnc1)NC(=O)NCCc1ccc2c(c1)OCCO2 (stereo not given) | -1.35% |
| Cc1cnn(CC2CN(CC(=O)NCCc3cccs3)CCO2)c1 (stereo not given) | 1.88% |
| Cc1cn2c(n1)CCC(NC(=O)c1c[nH]c(C)n1)C2 (stereo not given) | -0.361% |
| Cc1ccc(NC(=O)N2CCN(Cc3noc(C4CC4)n3)CC2)cc1 | 4.88% |
| CN(C)c1ncc(-c2ccc(F)cc2)c(C2CNCCO2)n1 (stereo not given) | -5.68% |
| O=S(=O)(C1CC1)N1C[C@H](Oc2ccccn2)[C@H]2OCCC[C@H]21 | -3.7% |
| c1c2c(nn1CC1CC1)C(CNC1CCOCC1)OCC2 (stereo not given) | 7.43% |
| Cc1noc(C)c1CN1C[C@H](OCC(=O)N(C)C)[C@H]2COC[C@H]21 | 7.61% |
| Cc1cnc(N2C[C@@H]3CN(Cc4ccco4)CCC[C@]3(C(=O)O)C2)nc1 | 7.25% |
| Cn1cc(N2CC3(CCN(CC4CC4)C3)CC2=O)cn1 (stereo not given) | 1.84% |
| O=C1[C@H]2CN(S(=O)(=O)C3CC3)C[C@H]2CN1Cc1cccnc1 | -0.0545% |
| CC(C)n1cnc2c1C(C(=O)NCCC#N)N(Cc1ccccc1)CC2 (stereo not given) | -7.2% |
| c1cnc(N2C[C@@H]3COC[C@]3(COCC3CCCC3)C2)nc1 | -8.85% |
| Cc1oncc1C(=O)N1C[C@H](OCc2ccccn2)[C@H]2OCCC[C@H]21 | -0.385% |
| Cc1nc(CN2CCOCC3(CCCN(c4cnccn4)C3)C2)cs1 (stereo not given) | -1.81% |
| Cc1cccc(N2CCC3(CCN(Cc4ccccn4)CC3)CC2)n1 | 4.17% |
